Data reported in ChEMBL document CHEMBL3098097, “Design, synthesis and evaluation of 7-azaindazolyl-indolyl-maleimides as glycogen synthase kinase-3β (GSK-3β) inhibitors” (Eur J Med Chem, 2013).
Calls of active or inactive are those of the source. No cut-off for these calls is given here.

Experiments:
[1] = molecular target: T1, Glycogen synthase kinase-3 beta (Homo sapiens, UniProt P49841); test: Inhibition of recombinant GST-tagged GSK-3beta (unknown origin) expressed in Escherichia coli BL21 assessed as phosphate incorporation in CREB
Target sequence in this assay (P49841 whole entry): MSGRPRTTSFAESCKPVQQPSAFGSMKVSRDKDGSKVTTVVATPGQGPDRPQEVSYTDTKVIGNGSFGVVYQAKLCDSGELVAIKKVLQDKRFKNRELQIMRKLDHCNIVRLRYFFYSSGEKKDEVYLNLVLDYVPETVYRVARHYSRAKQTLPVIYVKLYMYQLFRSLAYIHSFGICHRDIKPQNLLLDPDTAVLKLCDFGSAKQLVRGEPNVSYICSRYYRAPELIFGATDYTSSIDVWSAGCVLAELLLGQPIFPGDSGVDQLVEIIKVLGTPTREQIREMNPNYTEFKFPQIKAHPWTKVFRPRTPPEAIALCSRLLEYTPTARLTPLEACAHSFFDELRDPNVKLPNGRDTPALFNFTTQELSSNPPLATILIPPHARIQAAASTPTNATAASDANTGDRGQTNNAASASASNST

[2] = molecular target: Mitogen-activated protein kinase 3 (Homo sapiens, UniProt P27361); test: Inhibition of recombinant ERK1 (unknown origin) expressed in Escherichia coli
Mitogen-activated protein kinase 3, sequence (P27361 whole entry): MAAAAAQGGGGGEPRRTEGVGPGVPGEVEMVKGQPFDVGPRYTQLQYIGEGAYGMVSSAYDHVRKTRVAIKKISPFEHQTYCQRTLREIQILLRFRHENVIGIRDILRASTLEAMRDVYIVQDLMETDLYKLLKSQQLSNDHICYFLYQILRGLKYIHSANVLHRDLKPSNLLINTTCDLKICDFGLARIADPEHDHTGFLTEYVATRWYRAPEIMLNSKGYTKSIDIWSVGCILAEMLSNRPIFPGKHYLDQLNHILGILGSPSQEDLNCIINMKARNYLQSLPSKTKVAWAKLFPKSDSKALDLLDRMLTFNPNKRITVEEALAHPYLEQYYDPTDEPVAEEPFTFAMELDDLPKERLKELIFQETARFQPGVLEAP
How it was run: (§1)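 E. coli-expressed recombinant kinase tested in a Z'-LYTE kinase assay kit.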

[3] = molecular target: T1, Glycogen synthase kinase-3 beta; test: Inhibition of GSK-3beta in human SH-SY5Y cells assessed as reduction of amyloid beta (25 to 35)-induced Tau hyperphosphorylation at Ser396 at 10 uM incubated for 1 hr prior to amyloid beta (25 to 35) induction measured after 6 hrs by Western blotting analysis; type: cell-based
How it was run: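 SH-SY5Y cells (ATCC) in 1:1 DMEM:Ham's F12 with 10% FBS and 1% penicillin/streptomycin, 5% CO2. Grown to ~80% confluence, serum-deprived 12 h, inhibitor added 1 h before Aβ25–35 for another 6 h. Lysed in SDS loading buffer, run on 10% SDS-PAGE, blotted to PVDF, probed with rabbit anti-Tau pS396, ECL detection.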
Target sequence in this assay (P49841 whole entry, looked up): as the sequence (P49841 whole entry) above

[4] = molecular target: Dual specificity mitogen-activated protein kinase kinase 1 (Homo sapiens, UniProt Q02750); test: Inhibition of recombinant MEK1 (unknown origin) expressed in Escherichia coli; how it was run: as §1
Dual specificity mitogen-activated protein kinase kinase 1, sequence (Q02750 whole entry): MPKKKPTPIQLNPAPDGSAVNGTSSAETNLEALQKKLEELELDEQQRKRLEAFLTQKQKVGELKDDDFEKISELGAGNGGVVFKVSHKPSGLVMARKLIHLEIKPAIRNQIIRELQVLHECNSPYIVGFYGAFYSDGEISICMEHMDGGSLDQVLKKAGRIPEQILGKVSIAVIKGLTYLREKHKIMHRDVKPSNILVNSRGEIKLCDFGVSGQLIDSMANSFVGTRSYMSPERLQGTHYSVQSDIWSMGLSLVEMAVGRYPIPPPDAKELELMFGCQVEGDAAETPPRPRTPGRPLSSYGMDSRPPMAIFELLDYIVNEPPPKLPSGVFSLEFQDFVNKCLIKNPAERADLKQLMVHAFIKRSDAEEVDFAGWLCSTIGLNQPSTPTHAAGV

Aurora kinase A = molecular target: T2, Aurora kinase A (Homo sapiens, UniProt O14965); test: Inhibition of recombinant aurora kinase A (unknown origin) expressed in Escherichia coli; how it was run: as §1
T2 sequence (O14965 whole entry): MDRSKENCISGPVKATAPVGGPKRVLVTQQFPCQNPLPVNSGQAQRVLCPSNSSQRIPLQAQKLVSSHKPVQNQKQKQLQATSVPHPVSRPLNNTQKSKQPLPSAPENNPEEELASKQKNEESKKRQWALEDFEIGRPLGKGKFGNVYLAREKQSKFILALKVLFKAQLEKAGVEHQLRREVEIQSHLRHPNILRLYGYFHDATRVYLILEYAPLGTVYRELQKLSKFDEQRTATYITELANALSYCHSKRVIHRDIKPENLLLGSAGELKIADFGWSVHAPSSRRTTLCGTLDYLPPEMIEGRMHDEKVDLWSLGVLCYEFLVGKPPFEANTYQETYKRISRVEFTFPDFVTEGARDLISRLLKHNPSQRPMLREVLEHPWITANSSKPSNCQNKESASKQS

[5] = molecular target: T3, Inhibitor of nuclear factor kappa-B kinase subunit beta (Homo sapiens, UniProt O14920); test: Inhibition of recombinant IKK2 (unknown origin) expressed in baculovirus expression system
T3 sequence (O14920 whole entry): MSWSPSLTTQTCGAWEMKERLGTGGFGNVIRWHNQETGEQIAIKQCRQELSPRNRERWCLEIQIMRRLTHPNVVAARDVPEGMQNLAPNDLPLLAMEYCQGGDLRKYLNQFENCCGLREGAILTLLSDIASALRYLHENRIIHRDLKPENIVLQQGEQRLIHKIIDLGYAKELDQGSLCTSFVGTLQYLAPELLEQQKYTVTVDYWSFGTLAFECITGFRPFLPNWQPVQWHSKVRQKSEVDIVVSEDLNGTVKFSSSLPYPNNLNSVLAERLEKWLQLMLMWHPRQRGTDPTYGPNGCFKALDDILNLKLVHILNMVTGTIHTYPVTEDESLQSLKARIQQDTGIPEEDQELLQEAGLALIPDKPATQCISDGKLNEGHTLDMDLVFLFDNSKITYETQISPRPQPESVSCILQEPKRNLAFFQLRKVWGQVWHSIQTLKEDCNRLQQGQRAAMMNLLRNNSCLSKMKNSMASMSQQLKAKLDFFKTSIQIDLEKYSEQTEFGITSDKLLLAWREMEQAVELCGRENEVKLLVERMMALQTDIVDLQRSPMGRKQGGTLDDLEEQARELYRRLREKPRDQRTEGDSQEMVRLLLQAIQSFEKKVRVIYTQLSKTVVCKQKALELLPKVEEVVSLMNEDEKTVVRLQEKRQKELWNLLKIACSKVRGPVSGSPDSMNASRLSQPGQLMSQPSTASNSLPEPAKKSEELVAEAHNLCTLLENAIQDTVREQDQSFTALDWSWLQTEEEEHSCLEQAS
How it was run: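 Recombinant kinase expressed in the Bac-to-Bac baculovirus system, tested in a Z'-LYTE kinase assay kit.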

[6] = molecular target: T4, Protein kinase C epsilon type (Homo sapiens, UniProt Q02156); test: Inhibition of recombinant PKCE (unknown origin) expressed in baculovirus expression system
T4 sequence (Q02156 whole entry): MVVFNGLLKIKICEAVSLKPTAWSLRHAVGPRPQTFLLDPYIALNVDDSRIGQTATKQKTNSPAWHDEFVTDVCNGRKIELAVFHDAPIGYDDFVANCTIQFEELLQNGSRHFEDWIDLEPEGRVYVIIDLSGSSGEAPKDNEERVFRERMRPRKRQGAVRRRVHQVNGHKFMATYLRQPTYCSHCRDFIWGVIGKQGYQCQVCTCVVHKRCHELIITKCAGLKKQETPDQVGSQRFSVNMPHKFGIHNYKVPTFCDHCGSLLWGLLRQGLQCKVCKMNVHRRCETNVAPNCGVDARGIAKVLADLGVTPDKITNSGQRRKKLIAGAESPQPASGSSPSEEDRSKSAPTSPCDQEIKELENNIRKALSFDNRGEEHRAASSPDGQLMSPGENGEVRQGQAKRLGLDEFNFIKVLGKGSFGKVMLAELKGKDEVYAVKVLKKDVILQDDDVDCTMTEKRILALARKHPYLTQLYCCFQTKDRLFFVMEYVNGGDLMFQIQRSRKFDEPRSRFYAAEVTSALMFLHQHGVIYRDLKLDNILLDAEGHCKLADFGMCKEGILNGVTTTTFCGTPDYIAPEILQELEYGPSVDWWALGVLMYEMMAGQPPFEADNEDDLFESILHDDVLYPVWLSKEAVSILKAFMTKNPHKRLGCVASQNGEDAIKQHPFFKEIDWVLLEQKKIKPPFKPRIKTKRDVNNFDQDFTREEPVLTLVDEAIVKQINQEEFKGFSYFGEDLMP

[7] = molecular target: T1, Glycogen synthase kinase-3 beta; test: Inhibition of recombinant GST-tagged GSK-3beta (unknown origin) expressed in Escherichia coli BL21 assessed as phosphate incorporation in CREB at 20 ug/mL relative to control
How it was run: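 GST-GSK-3β expressed in E. coli BL21-CodonPlus (DE3), purified by GSTrap and thrombin-cleaved. Activity measured by Z'-LYTE kinase assay at 50 nM final enzyme. Run in triplicate with blanks subtracted. Activity given as pmol phosphate incorporated into CREB per minute or as percent of maximal activity.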
Target sequence in this assay (P49841 whole entry, looked up): as the sequence (P49841 whole entry) above

Row | SMILES | IC50 [1] [µM] | inhibition [3] | further results
1 | CN1CCN(CCCn2nc(C3=C(c4cn(C)c5ccccc45)C(=O)NC3=O)c3cccnc32)CC1 | 3.34 |  | 
2 | Cn1cc(C2=C(c3nn(CCn4ccnc4)c4ncccc34)C(=O)NC2=O)c2ccccc21 | 0.81 | Active | IC50 [2]: > 40 µM; IC50 [4]: > 40 µM; IC50 (Aurora kinase A): > 40 µM; IC50 [5]: > 40 µM; IC50 [6]: > 40 µM
3 | O=C1NC(=O)C(c2n[nH]c3ncccc23)=C1c1c[nH]c2ccccc12 | 7.31 |  | 
4 | CC(C)CN1C(=O)C(c2c[nH]c3ccccc23)=C(c2n[nH]c3ncccc23)C1=O |  |  | inhibition [7]: 45.7%
5 | Cn1cc(C2=C(c3nn(CCN4CCOCC4)c4ncccc34)C(=O)NC2=O)c2ccccc21 | 0.36 | Active | IC50 [2]: > 40 µM; IC50 [4]: > 40 µM; IC50 (Aurora kinase A): > 40 µM; IC50 [5]: > 40 µM; IC50 [6]: > 40 µM
6 | C=Cn1cc(C2=C(c3nn(CCCN4CCOCC4)c4ncccc34)C(=O)NC2=O)c2ccccc21 | 8.84 |  | 
7 | Cn1cc(C2=C(c3nn(CCCCn4ccnc4)c4ncccc34)C(=O)NC2=O)c2ccccc21 | 0.96 |  | 
8 | Cn1cc(C2=C(c3nn(CCCO)c4ncccc34)C(=O)NC2=O)c2ccccc21 | 1.09 | Active | 
9 | O=C1NC(=O)C(c2nn(CCCN3CCOCC3)c3ncccc23)=C1c1c[nH]c2ccccc12 | 0.83 | Active | 
10 | Cn1cc(C2=C(c3nn(CCCCN4CCOCC4)c4ncccc34)C(=O)NC2=O)c2ccccc21 | 0.46 |  | 
11 | O=CNN1C(=O)C(c2c[nH]c3ccccc23)=C(c2n[nH]c3ncccc23)C1=O |  |  | inhibition [7]: -7.42%
12 | CC(C)n1cc(C2=C(c3nn(CCCN4CCOCC4)c4ncccc34)C(=O)NC2=O)c2ccccc21 | 0.38 | Active | IC50 [2]: > 40 µM; IC50 [4]: > 40 µM; IC50 (Aurora kinase A): > 40 µM; IC50 [5]: > 40 µM; IC50 [6]: > 40 µM
13 | NN1C(=O)C(c2c[nH]c3ccccc23)=C(c2n[nH]c3ncccc23)C1=O |  |  | inhibition [7]: 28.6%
14 | O=C1NC(=O)C(c2nn(CCCN3CCOCC3)c3ncccc23)=C1c1cn(CCCn2ccnc2)c2ccccc12 | 0.68 | inactive | 
15 | NC(=O)NN1C(=O)C(c2c[nH]c3ccccc23)=C(c2n[nH]c3ncccc23)C1=O |  |  | inhibition [7]: -6.81%
16 | Cn1cc(C2=C(c3nn(CCCN4CCCCC4)c4ncccc34)C(=O)NC2=O)c2ccccc21 | 2.66 |  | 
17 | COC(=O)CN1C(=O)C(c2c[nH]c3ccccc23)=C(c2n[nH]c3ncccc23)C1=O |  |  | inhibition [7]: 51.5%
18 | Cn1cc(C2=C(c3n[nH]c4ncccc34)C(=O)NC2=O)c2ccccc21 | 12.3 |  | 
19 | C=CCn1cc(C2=C(c3nn(CCCN4CCOCC4)c4ncccc34)C(=O)NC2=O)c2ccccc21 | 0.96 |  | 
20 | CN(C)CCCn1nc(C2=C(c3cn(C)c4ccccc34)C(=O)NC2=O)c2cccnc21 | 5.69 |  | 
21 | Cn1cc(C2=C(c3nn(CCCN4CCOCC4)c4ncccc34)C(=O)NC2=O)c2ccccc21 | 0.75 | Active | 
22 | O=C1NC(=O)C(c2nn(CCCN3CCOCC3)c3ncccc23)=C1c1cn(Cc2ccccc2)c2ccccc12 | 1.9 |  | 
23 | O=C1C(c2c[nH]c3ccccc23)=C(c2n[nH]c3ncccc23)C(=O)N1c1ccccc1 |  |  | inhibition [7]: 4.14%
24 | NC(=S)NN1C(=O)C(c2c[nH]c3ccccc23)=C(c2n[nH]c3ncccc23)C1=O |  |  | inhibition [7]: 33.7%
25 | O=C1NC(=O)C(c2nn(CCCN3CCOCC3)c3ncccc23)=C1c1cn(CCCN2CCOCC2)c2ccccc12 | 1.29 | inactive | 
26 | Cn1cc(C2=C(c3nn(CCCn4ccnc4)c4ncccc34)C(=O)NC2=O)c2ccccc21 | 4.89 |  | 
